Experimental data as given in ChEMBL document CHEMBL3259553 (J Med Chem, 2014).
Calls of active or inactive are those of the source. No cut-off for these calls is given here.

Key:
[1] = species on record: Rattus norvegicus; experiment: Antidyslipidemic activity in hypercholesterolemic rat model assessed as reduction in non-HDL-C level; assay type: functional, organism-based
[2] = species on record: Oryctolagus cuniculus; experiment: Antidyslipidemic activity in hypercholesterolemic rabbit model assessed as reduction in non-HDL-C level; assay type: functional, organism-based
[3] = AUC in rat at 5 mg/kg, po; assay type: ADME, organism-based; set-up: dose 5 mg/kg, route oral; conditions: plasma
[4] = species on record: Oryctolagus cuniculus; experiment: Antidyslipidemic activity in hypercholesterolemic rabbit model assessed as reduction in liver triglycerides; assay type: functional, organism-based
[5] = system: Mus musculus; experiment: Antidyslipidemic activity in diet-induced obese C57Bl/6J mouse model assessed as reduction in cholesterol level at 0.3 to 10 mg/kg, po administered daily for 23 days; assay type: functional, organism-based
Procedure, shortened: (§1)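 C57Bl/6J mice aged six weeks were fed a high fat diet for 34 weeks. Body weight and food intake were monitored. BMD and body composition were assessed on day 22, and laboratory assessments were made at study end.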

[6] = target: Cytochrome P450 3A5 (Homo sapiens, UniProt P20815); experiment: Inhibition of CYP3A5 (unknown origin); assay type: ADME
Chain of Cytochrome P450 3A5 (P20815 whole entry): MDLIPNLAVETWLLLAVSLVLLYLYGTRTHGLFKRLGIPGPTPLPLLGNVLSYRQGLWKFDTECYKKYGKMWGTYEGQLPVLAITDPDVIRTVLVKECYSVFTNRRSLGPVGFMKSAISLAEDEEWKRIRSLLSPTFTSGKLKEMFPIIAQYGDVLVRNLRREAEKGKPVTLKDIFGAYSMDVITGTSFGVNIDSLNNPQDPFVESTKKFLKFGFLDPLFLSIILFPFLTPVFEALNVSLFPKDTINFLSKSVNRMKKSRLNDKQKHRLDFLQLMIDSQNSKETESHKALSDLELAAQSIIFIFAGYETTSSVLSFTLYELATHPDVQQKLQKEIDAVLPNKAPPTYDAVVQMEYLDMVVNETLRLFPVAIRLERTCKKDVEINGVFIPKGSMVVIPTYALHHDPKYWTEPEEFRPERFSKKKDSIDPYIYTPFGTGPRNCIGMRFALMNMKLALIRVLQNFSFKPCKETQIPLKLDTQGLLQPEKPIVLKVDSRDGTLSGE

[7] = Half life in rat at 5 mg/kg, po; assay type: ADME, organism-based; set-up: dose 5 mg/kg, route oral; conditions: in vivo
Procedure, shortened: (§2)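 Rat pharmacokinetics after a 5 mg/kg dose given iv, or given orally as a suspension. Values are means with SD from N = 3 rats.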

[8] = system: Rattus norvegicus; experiment: Toxicity in thyroidectomized rat assessed as T3 activity at 37.5 mg/kg, ip measured after 6 hrs; assay type: organism-based; set-up: dose 37.5 mg/kg, route intraperitoneal; conditions: in vivo
Procedure, shortened: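 Thyroidectomized rats, 4 per group, dosed ip at 5, 20 and 37.5 mg/kg in 4% DMSO, 15% PEG-400 and 81% of 30% HPBCD in phosphate buffer. Cardiac α-MHC hnRNA was measured 6 h post-dose and expressed relative to euthyroid or T3-treated full activity. Plasma exposure was measured at 6 h.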

[9] = Plasma concentration in thyroidectomized rat at 37.5 mg/kg, ip measured after 6 hrs; assay type: ADME, organism-based; set-up: dose 37.5 mg/kg, route intraperitoneal
Procedure, shortened: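 Thyroidectomized rats were dosed intraperitoneally at 5, 20 or 37.5 mg/kg, with 4 rats per group. Vehicle was 4% DMSO, 15% PEG-400 and 81% of 30% HPBCD in phosphate buffer. Cardiac α-MHC hnRNA, in arbitrary units, and plasma concentration were measured 6 h after dosing. Comparators were untreated thyroidectomized rats and euthyroid rats.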

[10] = system: Mus musculus; experiment: Toxicity in diet-induced obese C57Bl/6J mouse model assessed as effect on heart size at 0.3 to 10 mg/kg, po administered daily for 23 days; assay type: organism-based; set-up: dose 0.3-10 mg/kg, route oral; conditions: in vivo; procedure, shortened: as §1
[11] = system: Mus musculus; experiment: Antidyslipidemic activity in diet-induced obese C57Bl/6J mouse model assessed as reduction in liver triglycerides at 0.3 to 10 mg/kg, po administered daily for 23 days; assay type: functional, organism-based; procedure, shortened: as §1
[12] = system: Homo sapiens; experiment: Toxicity in healthy human with mildly elevated LDL-C level assessed as effect on effect on liver enzymes at 5 to 200 mg, po qd for 2 weeks by multiple ascending dose study; assay type: organism-based; conditions: in vivo, 336 h
Procedure, shortened: (§3)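 Multiple ascending dose study after single ascending dose study. Healthy subjects with LDL-C >110 mg/dL received once daily oral doses of 5 to 200 mg for 2 weeks. Safety and tolerability were assessed, covering QT interval, heart rate, vital signs and liver enzymes.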

[13] = system: Homo sapiens; experiment: Toxicity in healthy human with mildly elevated LDL-C level assessed as effect on heart rate at 5 to 200 mg, po qd for 2 weeks by multiple ascending dose study; assay type: organism-based; conditions: in vivo, 336 h; procedure, shortened: as §3
[14] = species on record: Rattus norvegicus; experiment: Antidyslipidemic activity in hypercholesterolemic rat model assessed as reduction in liver triglycerides; assay type: functional, organism-based
[15] = system: Homo sapiens; experiment: Toxicity in healthy human with mildly elevated LDL-C level assessed as central thyroid axis dysfunction at 5 to 200 mg, po qd for 2 weeks by multiple ascending dose study; assay type: organism-based; conditions: in vivo, 336 h
Procedure, shortened: (§4)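 Multiple ascending dose study lasting 2 weeks, run after a single ascending dose study. Healthy subjects with LDL-C >110 mg/dL took oral doses once daily from 5 to 200 mg. Safety, thyroid axis measures (free T4, free T3, TSH), heart rate, QT and liver enzymes were monitored. Lipid changes were compared with placebo.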

[16] = species on record: Mus musculus; experiment: Antidyslipidemic activity in diet-induced obese C57Bl/6J mouse model assessed as lowering glucose level to near normal level; assay type: functional, organism-based
[17] = species on record: Rattus norvegicus; experiment: Toxicity in hypercholesterolemic rat model assessed as effect on TSH level; assay type: organism-based; conditions: in vivo
[18] = target: Cytochrome P450 2C19 (Homo sapiens, UniProt P33261); experiment: Inhibition of CYP2C19 (unknown origin); assay type: ADME
Chain of Cytochrome P450 2C19 (P33261 whole entry): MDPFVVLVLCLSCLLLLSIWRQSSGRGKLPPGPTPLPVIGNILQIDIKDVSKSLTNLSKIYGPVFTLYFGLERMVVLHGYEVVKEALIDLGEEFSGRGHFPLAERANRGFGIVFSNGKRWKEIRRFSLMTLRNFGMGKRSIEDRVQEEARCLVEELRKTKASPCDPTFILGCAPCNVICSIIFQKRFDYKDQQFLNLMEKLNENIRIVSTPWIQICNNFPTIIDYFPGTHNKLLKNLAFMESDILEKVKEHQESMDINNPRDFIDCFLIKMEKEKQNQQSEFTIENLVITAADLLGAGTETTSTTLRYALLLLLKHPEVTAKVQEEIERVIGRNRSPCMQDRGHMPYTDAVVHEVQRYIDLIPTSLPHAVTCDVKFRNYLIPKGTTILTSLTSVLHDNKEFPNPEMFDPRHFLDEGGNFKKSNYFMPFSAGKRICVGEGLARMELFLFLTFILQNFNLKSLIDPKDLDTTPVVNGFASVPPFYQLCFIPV
Procedure, shortened: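 Time-dependent inhibition of the same enzyme was also assessed, with and without NADPH.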

[19] = system: Homo sapiens; experiment: Toxicity in healthy human with mildly elevated LDL-C level assessed as effect on free T3 level at 100 to 200 mg, po qd for 2 weeks; assay type: organism-based; conditions: in vivo, 336 h
Procedure, shortened: (§5)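 Healthy subjects with LDL-C >110 mg/dL received once daily oral doses for 2 weeks in a multiple ascending dose study. Free T3, free T4 and TSH were compared with placebo.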

[20] = system: Caco-2; experiment: Permeability from basolateral to apical side of human Caco2 cells; assay type: ADME, cell-based
[21] = system: Homo sapiens; experiment: Toxicity in healthy human with mildly elevated LDL-C level assessed as reversible reduction in free T4 level at 100 mg, po qd for 2 weeks; assay type: organism-based; set-up: scale not given: the % may be the effect or the level left; conditions: in vivo, 336 h; procedure, shortened: as §5
[22] = Clearance in rat at 5 mg/kg, iv; assay type: ADME, organism-based; set-up: dose 5 mg/kg, route intravenous; conditions: in vivo; procedure, shortened: as §2
[23] = system: Homo sapiens; experiment: Antidyslipidemic activity in healthy human with mildly elevated LDL-C level assessed as reduction in triglyceride at 50 to 200 mg, po qd for 2 weeks by multiple ascending dose study relative to placebo control; assay type: functional; set-up: scale not given: the % may be the effect or the level left; procedure, shortened: as §4
[24] = system: Homo sapiens; experiment: Toxicity in healthy human with mildly elevated LDL-C level assessed as reversible reduction in free T4 level at 200 mg, po qd for 2 weeks; assay type: organism-based; set-up: scale not given: the % may be the effect or the level left; conditions: in vivo, 336 h; procedure, shortened: as §5
[25] = species on record: Rattus norvegicus; experiment: Toxicity in hypercholesterolemic rat model assessed as effect on central thyroid axis; assay type: organism-based; conditions: in vivo
[26] = system: Homo sapiens; experiment: Toxicity in healthy human with mildly elevated LDL-C level assessed as adverse events at 5 to 200 mg, po qd for 2 weeks by multiple ascending dose study; assay type: organism-based; conditions: in vivo, 336 h; procedure, shortened: as §4
[27] = system: Caco-2; experiment: Permeability from apical to basolateral side of human Caco2 cells; assay type: ADME, cell-based
[28] = AUC in rat at 5 mg/kg, iv; assay type: ADME, organism-based; set-up: dose 5 mg/kg, route intravenous; conditions: plasma
[29] = Half life in rat at 5 mg/kg, iv; assay type: ADME, organism-based; set-up: dose 5 mg/kg, route intravenous; conditions: in vivo; procedure, shortened: as §2
[30] = Ratio of drug uptake in liver to plasma in diet-induced obese C57Bl/6J mouse model; assay type: ADME, tissue-based
[31] = Fraction unbound in human; assay type: ADME, organism-based; conditions: in vivo
[32] = system: Homo sapiens; experiment: Antidyslipidemic activity in healthy human with mildly elevated LDL-C level assessed as reduction in LDL-C at 50 to 200 mg, po qd for 2 weeks by multiple ascending dose study relative to placebo control; assay type: functional; set-up: scale not given: the % may be the effect or the level left; procedure, shortened: as §4
[33] = system: Homo sapiens; experiment: Toxicity in healthy human with mildly elevated LDL-C level assessed as effect on QT interval at 5 to 200 mg, po qd for 2 weeks by multiple ascending dose study; assay type: organism-based; conditions: in vivo, 336 h; procedure, shortened: as §3
[34] = species on record: Oryctolagus cuniculus; experiment: Toxicity in hypercholesterolemic rabbit model assessed as effect on central thyroid axis; assay type: organism-based; conditions: in vivo
[35] = target: hERG (KCNH2) (Homo sapiens, UniProt Q12809); experiment: Inhibition of human ERG
Chain of hERG (KCNH2) (Q12809 whole entry): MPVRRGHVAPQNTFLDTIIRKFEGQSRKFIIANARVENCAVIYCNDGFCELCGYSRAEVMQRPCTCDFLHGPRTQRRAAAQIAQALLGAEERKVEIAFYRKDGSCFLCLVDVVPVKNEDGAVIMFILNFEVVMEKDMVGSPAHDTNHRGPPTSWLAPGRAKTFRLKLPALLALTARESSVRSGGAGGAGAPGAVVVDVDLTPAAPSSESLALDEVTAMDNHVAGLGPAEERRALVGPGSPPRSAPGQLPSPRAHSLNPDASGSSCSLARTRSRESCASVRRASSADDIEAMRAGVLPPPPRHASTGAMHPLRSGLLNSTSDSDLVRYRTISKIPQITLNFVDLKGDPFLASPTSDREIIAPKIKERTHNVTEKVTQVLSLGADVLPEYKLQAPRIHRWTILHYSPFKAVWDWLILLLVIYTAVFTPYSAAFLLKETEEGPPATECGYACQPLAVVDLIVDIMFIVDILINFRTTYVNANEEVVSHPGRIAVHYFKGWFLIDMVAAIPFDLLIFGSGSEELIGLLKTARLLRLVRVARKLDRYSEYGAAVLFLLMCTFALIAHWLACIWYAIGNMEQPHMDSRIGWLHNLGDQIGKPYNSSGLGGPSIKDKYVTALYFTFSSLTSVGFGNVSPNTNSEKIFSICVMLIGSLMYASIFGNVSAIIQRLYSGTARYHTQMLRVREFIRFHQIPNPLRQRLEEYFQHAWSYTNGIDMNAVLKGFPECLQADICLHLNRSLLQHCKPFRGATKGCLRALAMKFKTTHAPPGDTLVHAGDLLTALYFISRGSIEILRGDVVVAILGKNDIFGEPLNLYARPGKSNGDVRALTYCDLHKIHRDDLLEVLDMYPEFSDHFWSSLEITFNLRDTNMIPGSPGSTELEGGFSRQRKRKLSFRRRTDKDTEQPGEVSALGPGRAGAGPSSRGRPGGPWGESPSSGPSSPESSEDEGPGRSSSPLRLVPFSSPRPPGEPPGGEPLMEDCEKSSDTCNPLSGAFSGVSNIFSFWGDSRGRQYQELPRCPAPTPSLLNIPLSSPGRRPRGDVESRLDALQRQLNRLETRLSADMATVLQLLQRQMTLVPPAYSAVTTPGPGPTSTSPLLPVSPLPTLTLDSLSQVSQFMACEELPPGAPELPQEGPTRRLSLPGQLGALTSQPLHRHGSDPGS
Procedure, shortened: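 hERG channel blockade was expressed as an IC20.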

[36] = system: Mus musculus; experiment: Toxicity in diet-induced obese C57Bl/6J mouse model assessed as effect on bone mineral density at 0.3 to 10 mg/kg, po administered daily for 23 days; assay type: organism-based; set-up: dose 0.3-10 mg/kg, route oral; conditions: in vivo; procedure, shortened: as §1
[37] = system: Mus musculus; experiment: Antidyslipidemic activity in diet-induced obese C57Bl/6J mouse model assessed as reduction in liver size at 0.3 to 10 mg/kg, po administered daily for 23 days; assay type: functional, organism-based; procedure, shortened: as §1
[38] = species on record: Oryctolagus cuniculus; experiment: Toxicity in hypercholesterolemic rabbit model assessed as effect on TSH level; assay type: organism-based; conditions: in vivo
[39] = target: Cytochrome P450 3A4 (Homo sapiens, UniProt P08684); experiment: Inhibition of CYP3A4 (unknown origin); assay type: ADME
Chain of Cytochrome P450 3A4 (P08684 whole entry): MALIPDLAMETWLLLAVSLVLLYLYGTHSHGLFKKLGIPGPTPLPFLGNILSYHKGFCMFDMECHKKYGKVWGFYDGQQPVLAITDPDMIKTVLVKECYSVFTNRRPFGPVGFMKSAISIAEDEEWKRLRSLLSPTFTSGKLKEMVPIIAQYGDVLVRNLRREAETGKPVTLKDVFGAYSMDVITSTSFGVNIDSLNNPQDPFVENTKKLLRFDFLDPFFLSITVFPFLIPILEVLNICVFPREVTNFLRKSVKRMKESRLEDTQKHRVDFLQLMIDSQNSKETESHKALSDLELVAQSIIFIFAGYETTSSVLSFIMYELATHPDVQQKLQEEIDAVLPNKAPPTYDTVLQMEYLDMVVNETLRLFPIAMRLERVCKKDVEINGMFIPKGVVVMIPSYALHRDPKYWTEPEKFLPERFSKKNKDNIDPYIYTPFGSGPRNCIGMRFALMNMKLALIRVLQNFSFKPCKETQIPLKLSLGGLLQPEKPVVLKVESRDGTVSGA

## CC(C)c1cc(Oc2c(Cl)cc(-n3nc(C#N)c(=O)[nH]c3=O)cc2Cl)n[nH]c1=O [RESMETIROM]
[1]
  Activity: Active
[2]
  Activity: Active
[3]
  AUC: 17400 ng·h/mL
[4]
  Activity: Active
[5]
  Activity: Active
[6]
  IC50: > 50 µM
[7]
  half-life: 245 min
[8]
  Activity: 0%
[9]
  concentration at 6 h: 94 µM
[10]
  Activity: Non-toxic
[11]
  Activity: Active
[12]
  Activity: Non-toxic
[13]
  Activity: Non-toxic
[14]
  Activity: Active
[15]
  Activity: Non-toxic
[16]
  Activity: Active
[17]
  Activity: Non-toxic
[18]
  IC50: > 50 µM
[19]
  Activity: Non-toxic
[20]
  permeability: permeable
[21]
  Activity: 10%
[22]
  clearance: 2.35 mL/min/kg
[23]
  Activity: <=60%
[24]
  Activity: 20%
[25]
  Activity: Non-toxic
[26]
  Activity: Non-toxic
[27]
  permeability: 1.37 ×10⁻⁶ cm/s
[28]
  AUC: 38100 ng·h/mL
[29]
  half-life: 204 min
[30]
  Kp: 8
[31]
  Fu: 0.6%
[32]
  Activity: <=30%
[33]
  Activity: Non-toxic
[34]
  Activity: Non-toxic
[35]
  IC20: 30 µM
[36]
  Activity: Non-toxic
[37]
  Activity: Active
[38]
  Activity: Non-toxic
[39]
  IC50: > 50 µM
